The source made the active and inactive calls. No cut-off for these calls is given here.
Columns and labels:
[1] = tested on: K562; test: Induction of apoptosis in human K562 cells assessed as viable cells at 300 nM after 6 hrs by Annexin V-FITC/propidium iodide staining-based flow cytometric analysis (reference value: 95.6%); format: functional; settings: K562, 6 h, read-out: Activity
[2] = tested on: K562; test: Induction of apoptosis in human K562 cells assessed as early apoptotic cells at 300 nM after 48 hrs by Annexin V-FITC/propidium iodide staining-based flow cytometric analysis (reference value: 2.2%); format: functional
[3] = tested on: K562; test: Induction of apoptosis in human K562 cells assessed as late apoptotic cells at 30 nM after 12 hrs by Annexin V-FITC/propidium iodide staining-based flow cytometric analysis (reference value: 2.2%); format: functional
[4] = tested on: K562; test: Induction of apoptosis in human K562 cells assessed as necrotic cells at 300 nM after 6 hrs by Annexin V-FITC/propidium iodide staining-based flow cytometric analysis (reference value: 0%); format: functional
[5] = tested on: HepG2; test: Anti-migratory activity against human HepG2 cells at 30 nM after 48 hrs by wound-healing assay relative to control; format: functional
In short: (§1)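 HepG2 cells seeded at 2 × 10^5 cells/well in DMEM and grown 24 h. Monolayer scratched with a 10 μl pipette tip, then PBS-washed three times. Treated with DMSO or compound (10, 30, 100 nM) at 37 °C, 5% CO2, imaged by microscopy at 0–48 h. Migration distance measured; inhibition ratio calculated against DMSO control.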

[6] = tested on: K562; test: Induction of apoptosis in human K562 cells assessed as early apoptotic cells at 300 nM after 6 hrs by Annexin V-FITC/propidium iodide staining-based flow cytometric analysis (reference value: 2.2%); format: functional
[7] = tested on: K562; test: Induction of apoptosis in human K562 cells assessed as early apoptotic cells at 300 nM after 24 hrs by Annexin V-FITC/propidium iodide staining-based flow cytometric analysis (reference value: 2.2%); format: functional
[8] = tested on: K562; test: Induction of apoptosis in human K562 cells assessed as viable cells at 300 nM after 24 hrs by Annexin V-FITC/propidium iodide staining-based flow cytometric analysis (reference value: 95.6%); format: functional; settings: K562, 24 h, read-out: Activity
[9] = tested on: HUVEC; test: Cytotoxicity against HUVEC after 48 hrs by MTT assay; format: cell-based; settings: Homo sapiens
[10] = tested on: K562; test: Antiproliferative activity against human K562 cells after 48 hrs by MTT assay; format: functional, cell-based; settings: K562, 48 h
In short: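 MTT assay on K562 cells (RPMI-1640, 10% FBS) plated at 5 × 10^4 cells/ml for 2 h, then exposed to 10–100,000 nM compound for 48 h. MTT (5 mg/mL stock) added for 4 h before absorbance read. Viability normalized to DMSO controls (100%); IC50 from nonlinear regression, three independent assays.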

[11] = tested on: K562; test: Induction of apoptosis in human K562 cells assessed as viable cells at 300 nM after 12 hrs by Annexin V-FITC/propidium iodide staining-based flow cytometric analysis (reference value: 95.6%); format: functional; settings: K562, 12 h, read-out: Activity
[12] = tested on: K562; test: Induction of morphological changes in human K562 cells assessed as cell shrinkage at 30 nM after 24 hrs; format: functional, cell-based
In short: (§2)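 K562 cells kept in RPMI-1640 with 10% FBS, 2.05 mM glutamine and penicillin/streptomycin at 37 °C, 5% CO2. Exposed to 30 nM drug alongside DMSO-treated controls. Cell morphology examined by microscopy.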

[13] = tested on: K562; test: Induction of apoptosis in human K562 cells assessed as early apoptotic cells at 30 nM after 24 hrs by Annexin V-FITC/propidium iodide staining-based flow cytometric analysis (reference value: 1.9%); format: functional
[14] = tested on: K562; test: Induction of apoptosis in human K562 cells assessed as late apoptotic cells at 30 nM after 6 hrs by Annexin V-FITC/propidium iodide staining-based flow cytometric analysis (reference value: 2.2%); format: functional
[15] = tested on: K562; test: Induction of apoptosis in human K562 cells assessed as late apoptotic cells at 300 nM after 12 hrs by Annexin V-FITC/propidium iodide staining-based flow cytometric analysis (reference value: 2.1%); format: functional
[16] = tested on: K562; test: Induction of apoptosis in human K562 cells assessed as necrotic cells at 30 nM after 12 hrs by Annexin V-FITC/propidium iodide staining-based flow cytometric analysis (reference value: 0.1%); format: functional
[17] = tested on: HepG2; test: Anti-migratory activity against human HepG2 cells after 24 hrs by DAPI staining-based transwell assay; format: functional, cell-based
In short: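 HepG2 cells in serum-free DMEM, 2 × 10^5 cells/well, placed in upper compartment of polycarbonate filter inserts; lower chamber DMEM + 10% FBS. Compound or DMSO added after 30 min; 24 h at 37 °C, 5% CO2. Filters methanol-fixed and DAPI-stained, non-migrated cells swabbed off. Migrated cells on the lower side counted in three random fields.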

[18] = tested on: K562; test: Induction of apoptosis in human K562 cells assessed as necrotic cells at 300 nM after 24 hrs by Annexin V-FITC/propidium iodide staining-based flow cytometric analysis (reference value: 0%); format: functional
[19] = tested on: K562; test: Induction of apoptosis in human K562 cells assessed as necrotic cells at 30 nM after 48 hrs by Annexin V-FITC/propidium iodide staining-based flow cytometric analysis (reference value: 0.1%); format: functional
[20] = tested on: K562; test: Induction of apoptosis in human K562 cells assessed as early apoptotic cells at 300 nM after 12 hrs by Annexin V-FITC/propidium iodide staining-based flow cytometric analysis (reference value: 2.2%); format: functional
[21] = tested on: K562; test: Induction of apoptosis in human K562 cells assessed as viable cells at 30 nM after 6 hrs by Annexin V-FITC/propidium iodide staining-based flow cytometric analysis (reference value: 95.8%); format: functional; settings: K562, 6 h, read-out: Activity
[22] = tested on: K562; test: Induction of apoptosis in human K562 cells assessed as necrotic cells at 300 nM after 48 hrs by Annexin V-FITC/propidium iodide staining-based flow cytometric analysis (reference value: 0%); format: functional
[23] = tested on: HepG2; test: Anti-migratory activity against human HepG2 cells at 100 nM after 48 hrs by wound-healing assay relative to control; format: functional; in short: as §1
[24] = tested on: K562; test: Induction of apoptosis in human K562 cells assessed as late apoptotic cells at 30 nM after 48 hrs by Annexin V-FITC/propidium iodide staining-based flow cytometric analysis (reference value: 2.2%); format: functional
[25] = tested on: HepG2; test: Anti-migratory activity against human HepG2 cells at 10 nM after 48 hrs by wound-healing assay relative to control; format: functional; in short: as §1
[26] = tested on: K562; test: Induction of apoptosis in human K562 cells assessed as necrotic cells at 300 nM after 12 hrs by Annexin V-FITC/propidium iodide staining-based flow cytometric analysis (reference value: 0%); format: functional
[27] = tested on: K562; test: Induction of morphological changes in human K562 cells assessed as cell blebbing at 30 nM after 24 hrs; format: functional, cell-based; in short: as §2
[28] = tested on: K562; test: Induction of apoptosis in human K562 cells assessed as viable cells at 30 nM after 12 hrs by Annexin V-FITC/propidium iodide staining-based flow cytometric analysis (reference value: 95.8%); format: functional; settings: K562, 12 h, read-out: Activity
[29] = tested on: K562; test: Induction of morphological changes in human K562 cells assessed as elongation of cells at 30 nM after 6 hrs; format: functional, cell-based; in short: as §2
[30] = tested on: K562; test: Induction of apoptosis in human K562 cells assessed as viable cells at 30 nM after 48 hrs by Annexin V-FITC/propidium iodide staining-based flow cytometric analysis (reference value: 95.8%); format: functional; settings: K562, 48 h, read-out: Activity

`COc1ccc(CN2C(=O)C(=O)c3cc(-c4ccc(OC)cc4)ccc32)cc1` was tested, and the viability at 0.3 µM [1] was 93.6%, the Activity [2] was 85.2% and the Activity [3] was 4%. For the same compound, the Activity [4] was 0.2%, the Activity [5] was 26.9% and the Activity [6] was 2.4%. For the same compound, the Activity [7] was 12.4%, the viability at 0.3 µM [8] was 82.6% and the IC50 [9] was 920 nM. For the same compound, the IC50 [10] was 30 nM, the viability at 0.3 µM [11] was 88.1% and the Activity [12] was “Active”. The Activity [13] was 5.7%, the Activity [14] was 3.3% and the Activity [15] was 5.9%. The Activity [16] was 0%, the Activity [17] was “Dose-dependent effect” and the Activity [18] was 0.2%. The Activity [19] was 1%, the Activity [20] was 5.7% and the viability at 0.03 µM [21] was 94.4%. For the same compound, the Activity [22] was 0%, the Activity [23] was 47.9% and the Activity [24] was 21.1%. For the same compound, the Activity [25] was 11.9%, the Activity [26] was 0.4% and the Activity [27] was “Active”. For the same compound, the viability at 0.03 µM [28] was 92.8%, the Activity [29] was “Active” and the viability at 0.03 µM [30] was 55.6%.

— ChEMBL document CHEMBL4270578, “Synthesis and cytotoxic studies of novel 5-phenylisatin derivatives and their anti-migration and anti-angiogenic evaluation” (Eur J Med Chem, 2018)
